Measurements of several laboratories.
Protocols differ between the studies behind these lines.
Target: Serine/threonine-protein kinase TAO3 (TAOK3, Homo sapiens, UniProt Q9H2K8)
Residues used in one study (Q9H2K8 1-898): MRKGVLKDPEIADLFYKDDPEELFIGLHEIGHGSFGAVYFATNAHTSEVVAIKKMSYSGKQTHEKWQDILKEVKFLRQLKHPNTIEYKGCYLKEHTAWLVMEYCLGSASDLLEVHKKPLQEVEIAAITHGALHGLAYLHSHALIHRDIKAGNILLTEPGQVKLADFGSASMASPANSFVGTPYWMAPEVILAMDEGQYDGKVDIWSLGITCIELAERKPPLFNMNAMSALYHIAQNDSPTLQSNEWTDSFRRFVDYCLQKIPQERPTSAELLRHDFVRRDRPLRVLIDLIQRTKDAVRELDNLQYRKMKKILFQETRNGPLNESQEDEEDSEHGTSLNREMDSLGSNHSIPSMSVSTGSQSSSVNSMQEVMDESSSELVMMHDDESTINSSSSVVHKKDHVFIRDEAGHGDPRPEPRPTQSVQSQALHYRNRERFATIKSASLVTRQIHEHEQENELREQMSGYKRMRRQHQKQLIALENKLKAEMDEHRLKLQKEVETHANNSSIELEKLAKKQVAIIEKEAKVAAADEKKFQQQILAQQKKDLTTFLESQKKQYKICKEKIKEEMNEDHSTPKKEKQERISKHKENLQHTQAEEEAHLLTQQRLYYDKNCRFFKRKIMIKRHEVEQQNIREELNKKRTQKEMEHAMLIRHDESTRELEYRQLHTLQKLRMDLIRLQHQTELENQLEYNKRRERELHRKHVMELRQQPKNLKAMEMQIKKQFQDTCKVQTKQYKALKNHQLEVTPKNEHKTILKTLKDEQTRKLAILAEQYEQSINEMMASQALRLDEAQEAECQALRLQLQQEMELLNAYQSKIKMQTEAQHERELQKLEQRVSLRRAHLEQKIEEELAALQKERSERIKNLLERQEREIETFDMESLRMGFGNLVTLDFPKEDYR

O=C(Nc1ccc(Oc2ccc(F)cc2)cc1)N1CCc2ncccc2[C@H]1c1ccc(F)cc1 — remaining binding (cell-free assay, competition with immobilised ligand; 1 µM): 92%
C#Cc1cccc(Nc2ncnc3cc(OCCOC)c(OCCOC)cc23)c1 — remaining signal (cell-free assay; 0.5 µM): 106%
Cc1nc(C2CCN(C(=O)c3ccc(OC(F)(F)F)cc3N)CC2)c2ncc(N3CCN(C)CC3)cc2n1 — remaining binding (cell-free assay, competition with immobilised ligand; 1 µM): 100%
COc1cc2c(N3CCN(C(=O)Nc4ccc(OC(C)C)cc4)CC3)ncnc2cc1OCCCN1CCCCC1 — remaining signal (cell-free assay; 0.5 µM): 96.8%
CCOc1cc(-c2nncn2C)ccc1Nc1ncc2cc(C)nc(NCC(C)(C)C)c2n1 — inhibition (cell-free assay, TR-FRET; 1 µM): ≤ 15%
COc1cc2c(Nc3ccc(Br)cc3F)ncnc2cc1OCC1CCN(C)CC1 — remaining signal (cell-free assay; 0.5 µM): 98.4%
O=C(Nc1cnn(-c2csc(C(=O)NC3COC3)c2)c1)Nc1c(F)cccc1Cl — remaining activity (enzyme activity, inhibitor; 5 µM): 90.2%
CCOCCn1cc(C(=O)Nc2ccc(-n3nc(-c4cccnc4)cc3C(F)(F)F)cn2)ccc1=O — remaining binding (cell-free assay, competition with immobilised ligand; 1 µM): 66%
Cc1cnc(NC2CCOCC2)nc1-n1cnc(C(=O)NC(CN)c2cc(F)cc(Cl)c2)c1 (centres unmarked) — remaining activity (enzyme activity, inhibitor, radiometric; 1 µM): 89%
CC(C)(C)c1nc(-c2cccc(NS(=O)(=O)c3c(F)cccc3F)c2F)c(-c2ccnc(N)n2)s1 — remaining activity (enzyme activity, inhibitor, radiometric; 1 µM): 91%
COc1cc(-c2cc(-c3ccc(N4CCNCC4)cc3)cnc2C)cc(OC)c1OC — inhibition (enzyme activity, inhibitor; 1 µM): 3%
CN(C)c1nccc(-c2cnn3ncccc23)n1 — remaining binding (binding; 1 µM): 73%
Cc1ccc(Nc2nccc(N(C)c3ccc4c(C)n(C)nc4c3)n2)cc1S(N)(=O)=O — inhibition (enzyme activity, inhibitor; 10 µM): 96%
CN(C)C(=O)Cn1cc(-c2nc(C3(c4ccc(-c5cnc(N)nc5)cc4)CC3)no2)cn1 — remaining binding (cell-free assay, competition with immobilised ligand; 1 µM): 67%
CCCOc1ccc(OC)c(F)c1C(=O)c1ccc(C(=O)N[C@@H]2CNC[C@H]2NC(=O)c2ccc3[nH]ncc3c2)cc1 — remaining activity (enzyme activity, inhibitor; 10 µM): 81%
Cc1ccc(NC(=O)c2ccc(C)c(C(F)(F)F)c2)cc1C#Cc1nn(C2CCC(O)CC2)c2ncnc(N)c12 (centres unmarked) — remaining signal (cell-free assay; 10 µM): 2%
O=C(O)c1cc(-c2ccc(C3CCNCC3)cc2)c2ccc(-c3ccc(C(F)(F)F)cc3)cc2c1 — remaining binding (cell-free assay, competition with immobilised ligand; 1 µM): 100%
Cc1ccc(C(=O)Nc2ccc(CN3CCN(C)CC3)c(C(F)(F)F)c2)cc1C#Cc1cnc2cccnn12 — remaining activity (enzyme activity, inhibitor; 23.5 nM): 28%
Clc1ccc(Nc2nnc(Cc3ccncc3)c3ccccc23)cc1 — remaining signal (cell-free assay; 0.5 µM): 99.9%
CC1=C(C#N)C(c2ccc3c(c2)c(NC(=O)c2ccccc2C)nn3C)C(C#N)=C(C)N1 — remaining binding (cell-free assay, competition with immobilised ligand; 1 µM): 80%
CCCS(=O)(=O)Nc1ccc(F)c(C(=O)c2c[nH]c3ncc(-c4ccc(Cl)cc4)cc23)c1F — inhibition (enzyme activity, inhibitor; 1 µM): < 10%
O=C1Nc2ccc(Cl)cc2C1=Cc1cc(Cl)c(O)c(Cl)c1 — remaining signal (cell-free assay; 0.5 µM): 50.6%
CCC(=N\O)/C(C)=C/c1ccc(F)cc1 — remaining binding (cell-free assay, competition with immobilised ligand; 1 µM): 86%
